Assay results reported in ChEMBL document CHEMBL1155093 (Bioorg Med Chem Lett, 2008).

Experiments:
[1] = biological target: T1, Nuclear receptor subfamily 1 group I member 2 (Homo sapiens, UniProt O75469); experiment: Induction of PXR transactivation in HepG2 cells; type: cell-based
T1 sequence (O75469 whole entry): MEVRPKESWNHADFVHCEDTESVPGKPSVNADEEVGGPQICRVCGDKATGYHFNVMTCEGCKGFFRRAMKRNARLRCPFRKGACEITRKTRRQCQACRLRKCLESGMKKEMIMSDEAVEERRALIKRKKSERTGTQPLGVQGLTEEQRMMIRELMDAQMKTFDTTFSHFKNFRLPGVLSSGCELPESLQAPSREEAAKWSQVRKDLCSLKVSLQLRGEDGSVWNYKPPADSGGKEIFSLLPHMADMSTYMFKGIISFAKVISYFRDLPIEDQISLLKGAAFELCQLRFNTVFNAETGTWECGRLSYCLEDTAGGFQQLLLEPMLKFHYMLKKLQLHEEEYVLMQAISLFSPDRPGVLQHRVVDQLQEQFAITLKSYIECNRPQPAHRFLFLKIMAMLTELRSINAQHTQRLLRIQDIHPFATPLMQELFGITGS
Procedure, shortened: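 HepG2 cells transiently transfected with PXR-pcDNA3 and Cyp3A-Luc reporter, cryopreserved, then thawed into DMEM with 5% charcoal/dextran FBS. Ten concentrations, 1:3 serial dilution, DMSO 0.1% final; 24 h at 37 °C. Luciferase luminescence read. % activation relative to 10 µM rifampicin (total) and DMSO (blank); EC50 and Emax from concentration–%Act plot.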

[2] = biological target: T1, Nuclear receptor subfamily 1 group I member 2; experiment: Inhibition of refampicin-mediated PXR activation in HepG2 cells; type: cell-based
Procedure, shortened: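 HepG2 cells transiently co-transfected with PXR-pcDNA3 and Cyp3A-Luc, cryopreserved and thawed into charcoal/dextran-FBS medium. Co-incubated with 10 µM rifampicin plus compound at ten concentrations (1:3 dilution, 0.1% DMSO final), 24 h at 37 °C; luciferase luminescence. Percent inhibition computed; IC50 and Imax taken from the concentration–%Inh plot.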

Cytochrome P450 3A4 = Cytochrome P450 3A4 (Homo sapiens, UniProt P08684); experiment: Inhibition of CYP3A4 in human liver microsome; type: ADME, microsomes
Procedure, shortened: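 Pooled human liver microsomes 0.1 mg/mL, midazolam 5 µM, NADPH 1 mM, 5 min reaction. Time-dependent variant: 30 min preincubation without midazolam, then midazolam added for 5 min. 1-Hydroxymidazolam measured against DMSO control; IC50 and maximum inhibition taken from the concentration–%Inh plot.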

Caco-2 = experiment: Cytotoxicity against human Caco-2 cells assessed as viability upto 100 uM by MTT assay; type: functional
Procedure, shortened: (§1)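 MTT viability read-out; cells exposed to a concentration range of drug for 48 h. Three separate experiments, each run in triplicate.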

LS174T = experiment: Cytotoxicity against human LS174T cells assessed as viability upto 100 uM by MTT assay; type: functional; procedure, shortened: as §1
SK-OV-3 = experiment: Cytotoxicity against human SKOV3 cells assessed as viability upto 100 uM by MTT assay; type: functional; procedure, shortened: as §1
[3] = Cytotoxicity against human CRL cells assessed as viability upto 100 uM by MTT assay; type: cell-based; conditions: read-out: Activity; procedure, shortened: as §1

Chain of Cytochrome P450 3A4 (P08684 whole entry): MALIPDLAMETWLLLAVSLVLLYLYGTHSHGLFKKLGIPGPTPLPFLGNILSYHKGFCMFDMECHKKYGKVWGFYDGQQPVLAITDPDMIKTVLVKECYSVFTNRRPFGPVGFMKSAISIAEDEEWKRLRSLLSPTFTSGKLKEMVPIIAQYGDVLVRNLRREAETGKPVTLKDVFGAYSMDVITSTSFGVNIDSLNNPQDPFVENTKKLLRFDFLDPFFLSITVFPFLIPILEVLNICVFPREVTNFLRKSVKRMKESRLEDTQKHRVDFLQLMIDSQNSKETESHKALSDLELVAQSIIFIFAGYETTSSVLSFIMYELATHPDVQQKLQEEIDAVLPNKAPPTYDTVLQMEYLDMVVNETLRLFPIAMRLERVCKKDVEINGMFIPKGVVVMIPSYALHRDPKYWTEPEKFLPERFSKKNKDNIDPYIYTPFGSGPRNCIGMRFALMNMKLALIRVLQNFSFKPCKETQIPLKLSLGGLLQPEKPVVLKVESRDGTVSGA

| Activity [1] | inhibition (INH) [2] | IC50 (Cytochrome P450 3A4) | Structure (SMILES) | Activity (Caco-2) | Activity (LS174T) | Activity (SK-OV-3) | viability [3] |
| --- | --- | --- | --- | --- | --- | --- | --- |
| 10% | 109% |  | CC(=O)N1CCN(c2ccc(OCC3COC(C)(c4ccc(Cl)cc4Cl)O3)cc2)CC1 (stereo not drawn) |  |  |  |  |
| 10% | 103% | > 40 µM | CC(=O)N1CCN(c2ccc(OC[C@H]3CO[C@@](C)(c4ccc(F)cc4F)O3)cc2)CC1 | 98% | 98% | 98% | 98% |
|  |  |  | CC(=O)N1CCN(c2ccc(OC[C@H]3CO[C@](Cn4ccnc4)(c4ccc(Cl)cc4Cl)O3)cc2)CC1 [KETOCONAZOLE] | 65% | 65% | 65% | 65% |
